{"data": "Measured values from different studies", "mode": "inhibitor", "BCHE": "Cholinesterase (BCHE, Equus caballus, UniProt P81908)", "note": "Lines come from different studies, so protocols differ."}
{"Structure (SMILES)": "CC(=O)c1c(C)c2cnc(Nc3ccc(C4CCN(CCS(C)(=O)=O)CC4)cn3)nc2n(C2CCCC2)c1=O", "target": "Cytochrome P450 2B6 (CYP2B6, Homo sapiens, UniProt P20813)", "effect on": "enzyme activity", "species": "human", "medium": "liver microsomes", "IC50 [µM]": "> 10"}
{"Structure (SMILES)": "CCN(C)C(=O)Oc1ccc(CCC(=O)N(CC)Cc2ccccc2)cc1OC", "target": "BCHE", "effect on": "enzyme activity", "technique": "Ellman", "IC50 [µM]": 12.7}
{"Structure (SMILES)": "CN1CC[C@@]2(C)c3cc(OC(=O)Nc4ccccc4)ccc3N(C)[C@@H]12", "target": "Aldehyde dehydrogenase, dimeric NADP-preferring (ALDH3A1, Homo sapiens, UniProt P30838)", "effect on": "enzyme activity", "technique": "fluorescence", "IC50 [µM]": "< 10"}
{"Structure (SMILES)": "O=C(O)C(/C=C/c1c(Cl)cccc1Cl)=N\\Nc1nc(-c2ccc(Br)cc2)cs1", "target": "BCHE", "effect on": "enzyme activity", "IC50 [µM]": 8.47}
{"Structure (SMILES)": "CC(C)(C)OC(=O)NC1CCCN(C(=O)/C=C/c2ccc(Br)cc2)C1 (stereo not shown)", "target": "BCHE", "effect on": "enzyme activity", "technique": "Ellman", "IC50 [µM]": 38.1}
{"Structure (SMILES)": "O=C(O)C(/C=C/c1c(Cl)cccc1Cl)=N\\Nc1nc(-c2ccc(F)cc2)cs1", "target": "BCHE", "effect on": "enzyme activity", "IC50 [µM]": 4.04}
{"Structure (SMILES)": "CC(C)(C)OC(=O)NC1CCCN(C(=O)C=Cc2ccccc2)C1 (stereo not shown)", "target": "BCHE", "effect on": "enzyme activity", "technique": "Ellman", "IC50 [µM]": 43.7}
{"Structure (SMILES)": "CN(C)C(=O)Oc1ccc(/C=C/C(=O)NC2CCN(Cc3ccccc3)CC2)cc1", "target": "BCHE", "effect on": "enzyme activity", "technique": "Ellman", "IC50 [µM]": 11.5}
{"Structure (SMILES)": "CC(C)(C)OC(=O)NC1CCCN(C(=O)/C=C/c2cccc([N+](=O)[O-])c2)C1 (stereo not shown)", "target": "BCHE", "effect on": "enzyme activity", "technique": "Ellman", "IC50 [µM]": "> 50"}
{"Structure (SMILES)": "O=C(N1CCC2(CC1)C[C@H](CN1CCCCS1(=O)=O)CCO2)C1(c2ccccc2)CCCC1", "target": "DHX58 (Homo sapiens, UniProt Q96C10)", "effect on": "ATPase activity", "IC50 [µM]": "> 50"}
{"Structure (SMILES)": "CCN(CC)C(=O)Oc1ccc(/C=C/C(=O)NC2CCN(Cc3ccccc3)CC2)cc1", "target": "BCHE", "effect on": "enzyme activity", "technique": "Ellman", "IC50 [µM]": 15.2}
{"Structure (SMILES)": "O=C(O)C(/C=C/c1c(Cl)cccc1Cl)=N\\Nc1nc(-c2ccc(Cl)cc2)cs1", "target": "BCHE", "effect on": "enzyme activity", "IC50 [µM]": 7.36}
{"Structure (SMILES)": "CC(C)(C)OC(=O)NC1CCCN(C(=O)/C=C/c2cccc(F)c2)C1 (stereo not shown)", "target": "BCHE", "effect on": "enzyme activity", "technique": "Ellman", "IC50 [µM]": 15.3}
{"Structure (SMILES)": "COc1cc(/C=C/C(=O)NC2CCN(Cc3ccccc3)CC2)ccc1OC(=O)N(C)C", "target": "BCHE", "effect on": "enzyme activity", "technique": "Ellman", "IC50 [µM]": 9.6}
{"Structure (SMILES)": "COc1ccc(OC)c(/C=C/C(=O)N2CCCC(NC(=O)OC(C)(C)C)C2)c1 (stereo not shown)", "target": "BCHE", "effect on": "enzyme activity", "technique": "Ellman", "IC50 [µM]": "> 50"}
{"Structure (SMILES)": "COc1cc(/C=C/C(=O)NC2CCN(Cc3ccccc3)CC2)ccc1OC(=O)N1CCCC1", "target": "BCHE", "effect on": "enzyme activity", "technique": "Ellman", "IC50 [µM]": 3.4}
